Screens deposited in PubChem by Sanford-Burnham Center for Chemical Genomics.
Hits are enriched below; roughly 0.77% of the tested compounds scored in any of these assays.
hIAP act: human IAP activators, primary screen, biochemical, luminescence, uHTS; purified human IAP, CDP-Star luminescence, 30 min; stronger effect = higher value; 1 = vehicle-only enzyme, 0 = enzyme-free background; activation factor at 10 µM; hit rate 0.16% among 330,000; AID 2524, 2010;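 active = activation factor of the enzyme at least 2-fold when tested at 20 µM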
Target sequence (P09923 whole entry, looked up): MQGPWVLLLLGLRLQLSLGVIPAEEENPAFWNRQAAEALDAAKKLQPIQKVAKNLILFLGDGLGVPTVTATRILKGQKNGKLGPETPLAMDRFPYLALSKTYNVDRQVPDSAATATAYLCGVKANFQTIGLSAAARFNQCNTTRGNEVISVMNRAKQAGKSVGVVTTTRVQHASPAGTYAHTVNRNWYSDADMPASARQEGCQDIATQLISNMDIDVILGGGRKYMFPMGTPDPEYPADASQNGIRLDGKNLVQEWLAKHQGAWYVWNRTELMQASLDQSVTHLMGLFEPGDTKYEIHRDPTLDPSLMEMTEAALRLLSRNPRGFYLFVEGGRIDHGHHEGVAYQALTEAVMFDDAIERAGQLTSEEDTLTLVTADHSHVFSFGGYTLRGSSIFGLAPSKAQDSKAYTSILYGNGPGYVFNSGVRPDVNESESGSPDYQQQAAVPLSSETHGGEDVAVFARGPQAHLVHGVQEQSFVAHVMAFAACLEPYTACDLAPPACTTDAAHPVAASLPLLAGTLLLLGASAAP
bIAP act: bovine intestinal alkaline phosphatase activators, primary screen, biochemical, bovine IAP, CDP-star luminescence; alkaline phosphatase, intestinal [Bos taurus]; purified bovine IAP, 30 min; stronger effect = higher value; fold of DMSO-control signal, blank-subtracted; activation factor at 20 µM; hit rate 0.17% among 200,000; AID 1016, 2008;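 active = activation factor of 2 or more at 20 µM, a signal rise over negative controls twice the positive control's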
bIAP inh: bovine intestinal alkaline phosphatase inhibitors, primary screen, selectivity assay for TNAP inhibitor project, biochemical, bovine IAP, CDP-star luminescence; alkaline phosphatase, intestinal [Bos taurus]; purified bovine IAP, 30 min; inhibition, % at 20 µM; 190,000 tested, under 10 active;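 active = over 50% inhibition of intestinal alkaline phosphatase at 20 µM in the single-dose screen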
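System: Purified bovine intestinal alkaline phosphatase (IAP) enzyme | Input: IAP diluted 1/65,000,000 in the well | Also added: CDP-star chemiluminescent phosphatase substrate, 30 µM final | Dosing: 20 µM single dose | Times: Enzyme reaction for 30 min at room temperature | Detection: Luminescence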
hIAP block: human IAP inhibitors, primary screen, biochemical, luminescence, uHTS; purified IAP, CDP-Star luminescence, 30 min; Intestinal-type alkaline phosphatase (Homo sapiens), P09923; inhibition, % at 10 µM; AID 2544, 2010; hit rate 0.12% among 330,000;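 active = inhibition reaching a set limit with compound at 10 µM in the primary screen, cut at about 35% in these data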;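 also: plate controls were DMSO wells with enzyme for no effect and no-enzyme buffer wells for full effect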
mIAP activ: activators of mouse IAP, primary screen, biochemical, luminescence, uHTS; activation factor at 10 µM; hit rate 0.24% among 330,000; muIAP, CDP-Star luminescence, 30 min; stronger effect = higher value; 1 = vehicle-only enzyme signal, 0 = enzyme-free wells; AID 2805, 2010;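 active = activation factor of at least 2 at 20 µM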
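Assay system: mouse IAP enzyme; reagent: chemiluminescent substrate CDP-Star; dosing: test compounds delivered from DMSO solution; schedule: 30 min at room temperature; measured by: luminescence from enzymatic CDP-Star hydrolysis; controls: DMSO-only wells and no-enzyme negative control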
mIAP block: inhibitors of mouse IAP, primary screen, biochemical, luminescence, uHTS. intestinal alkaline phosphatase [Mus musculus]. purified mouse IAP, CDP-Star luminescence, 30 min. inhibition, % at 10 µM. hit rate 0.2% among 330,000;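 active = inhibition of at least 40% at 10 µM in the primary screen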;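 also: plate controls were DMSO with enzyme for no effect and no enzyme wells for full effect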
An asterisk follows results filed as active; nt = no result shown.

SMILES | hIAP act | bIAP act | bIAP inh | hIAP block | mIAP activ | mIAP block
S=C(NCc1ccccc1)Nc1ccc(Oc2ccccc2)cc1 | 1.12 | nt | nt | -11.6 | 3.77* | -277.1
Cc1cccc(NC(=S)NC2CC3CCCC(C2)N3Cc2cccs2)c1C (stereo unspecified) | 1.22 | 1.3 | -28.0 | -21.5 | 2.31* | -131.2
Cc1ccc(C)c(S(=O)(=O)N2CCN(C(=O)C3CCN(C(=O)c4ccc(F)cc4)CC3)CC2)c1 | 1.12 | nt | nt | -12.3 | 0.937 | 6.3
Cn1c(C(O)c2ccc3c(c2)OCO3)nc2ccccc21 (stereo unspecified) | 1.36 | 1.3 | -32.1 | -36.0 | 0.877 | 12.3
CC(=O)Nc1cccc(NC(=O)Nc2ccc(C)c(Cl)c2)c1 | 1.18 | 1 | -2.3 | -17.7 | 2.11* | -110.8
Cc1noc(C)c1C(=O)Nc1ccc(S(=O)(=O)N2CCCCC2)cc1 | 1.29 | nt | nt | -28.8 | 0.989 | 1.1
CC(/C=N/NC(=O)Cn1cnc2ccccc21)=C\c1ccccc1 | 1.06 | 0.9 | 12.3 | -5.7 | 0.917 | 8.3
CCN(CC(=O)Nc1c(F)cccc1F)C(=O)CCc1nc2sc3c(c2c(=O)[nH]1)CCCC3 | 1.01 | nt | nt | -0.7 | 0.898 | 10.2
CNC(=O)c1[nH]cnc1C(=O)Nc1ccccc1 | 1.4 | nt | nt | -39.5 | 0.893 | 10.7
COc1ccccc1NC(=O)CC(NCc1ccccc1)C(=O)O (stereo unspecified) | 1.03 | 2.3* | -134.5 | -2.6 | 1.02 | -2.0
O=C(CN1CCN(c2ccccc2F)CC1)NC(=O)NC1CCCCC1 | 1.02 | nt | nt | -2.0 | 1.04 | -4.4
Cc1ccccc1-c1cc(C(=O)NCc2cccc(Br)c2)n(CC2CC(c3cccnc3)=NO2)n1 (stereo unspecified) | 1.04 | nt | nt | -4.1 | 2* | -100.0
COc1cccc(CN2CC(C(=O)NCc3ccc(C)o3)CCC2=O)c1 (stereo unspecified) | 0.84 | nt | nt | 16.0 | 1 | -0.5
Cc1ccc(NC(=O)[C@@H]2CCC(=O)N2C2OC(=O)c3ccccc32)cc1Cl (stereo partly specified) | 0.942 | nt | nt | 5.8 | 0.815 | 18.5
COc1ccc(NC(=O)Nc2ccc3c(c2)C(=O)N([C@@H](C)CO)C[C@@H](C)[C@@H](CN(C)S(=O)(=O)c2cccs2)O3)cc1 | 0.978 | nt | nt | 2.2 | 3.14* | -214.2
CC(=O)c1cccc(NC(=O)C(C)OC(=O)CCCN=C2NS(=O)(=O)c3ccccc32)c1 (stereo unspecified) | 0.995 | nt | nt | 0.5 | 0.956 | 4.4
Cc1ccc(/C=C2\SC(=S)N(C3CCS(=O)(=O)C3)C2=O)cc1 (stereo unspecified) | 0.982 | 0.8 | 19.1 | 1.8 | 0.863 | 13.7
COc1ccc(NC(=O)Nc2ccc3c(c2)N(C)C(=O)CS3)cc1OC | 1.2 | 1.1 | -9.1 | -20.1 | 2.22* | -122.4
CCCc1ccc(OCc2ccc(C(=O)N3CCSCC3)o2)cc1 | 1.03 | nt | nt | -3.0 | 0.989 | 1.1
CC(CNC(=S)Nc1cc(F)cc(F)c1)CSc1ccc(Cl)cc1 (stereo unspecified) | 1.22 | 0.7 | 26.4 | -22.0 | 3.19* | -218.8
CCOC(=O)c1c(C)n(-c2ccc(C)cc2)c2ccc(OCC(O)CNCCCO)cc12 (stereo unspecified) | 1.02 | 2* | -99.0 | -2.5 | 1 | -0.1
C[C@H](CO)N1C[C@H](C)[C@H](CN(C)S(=O)(=O)c2ccccc2)Oc2ccc(NC(=O)NC3CCCCC3)cc2CC1=O | 0.999 | nt | nt | 0.1 | 2.71* | -170.9
COC(=O)C(C(=O)OC)c1ncc(C(F)(F)F)cc1Cl | 0.915 | 2.2* | -124.0 | 8.5 | 1.04 | -4.1
O=C(Nc1ccc(Cl)c(Cl)c1)Nc1nc(-c2ccccc2)cs1 | 1.07 | 1.1 | -5.0 | -6.8 | 2.11* | -111.3
Cc1cccc(C)c1NC(=O)CCc1nnc2ccc(N3CCCC3)nn12 | 0.869 | nt | nt | 13.1 | 0.95 | 5.0
